This is a sample that favours compounds with a hit; in the whole collection about 1.8% have one here.
procasp3 activ – activators of human procaspase-3 D3A mutant, primary screen, biochemical, absorbance, PC-3 D3A mutant, single concentration | Caspase-3 (Homo sapiens), P42574 | recombinant procaspase-3 D3A, Ac-DEVD-pNA absorbance 405 nm | activation, % at 8.5 µM | actives 0.11% (n = 330,000);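 active means activation above the mean of all tested compounds plus 3 SD, cut at about 21% in these data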;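 further: 0% = DMSO alone and 100% = DMSO wells spiked with extra 5 µM PC-3 D3A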
Target sequence (P42574 whole entry D9A/D28A/D175A): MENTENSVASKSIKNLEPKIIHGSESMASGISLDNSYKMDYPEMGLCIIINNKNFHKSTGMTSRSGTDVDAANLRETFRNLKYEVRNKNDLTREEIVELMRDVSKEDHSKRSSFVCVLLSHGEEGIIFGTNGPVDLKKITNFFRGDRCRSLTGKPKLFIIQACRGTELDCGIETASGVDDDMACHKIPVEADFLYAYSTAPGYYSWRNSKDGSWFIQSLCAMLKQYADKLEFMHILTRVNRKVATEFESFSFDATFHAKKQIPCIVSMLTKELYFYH
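Assay system – Procaspase-3 D3A mutant · Benchmarks – DMSO low control, extra-enzyme high control · Technique – 405 nm absorbance of p-nitroaniline, reads at 0 and 120 min · Doses – 8.5 µM nominal · Measure – % activation between DMSO and enzyme-spiked controls · Also added – Ac-DEVD-pNA chromogenic peptide substrate · Schedule – 1 h compound preincubation, 2 h substrate hydrolysis at 25 °C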
EBNA-1 inhibitor – EBNA-1 DNA-binding inhibitors, primary screen, biochemical, fluorescence polarization. actives 0.34% (n = 300,000). inhibition, % at 14.8 µM; in the data active means inhibition above about 28%
GSTO1 inh – inhibitors of recombinant GSTO1, primary screen, counter-screen for RBBP9 inhibitor project, biochemical, fluorescence polarization. Glutathione S-transferase omega-1 (Homo sapiens), P78417. actives 1.1% (n = 300,000). AID 1974, 2009. inhibition, % at 5.96 µM. activity-based probe fluorescence polarization;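 active means inhibition above the campaign mean inhibition plus 3 SD, cut at about 35% in these data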;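 further: 0% = GSTO1-1 with DMSO and 100% = wells lacking GSTO1-1 enzyme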
proCasp7 act – procaspase-7 activators, primary screen, counter-screen for procaspase-3 activator project, biochemical, absorbance, HTS, human. actives 0.093% (n = 330,000). recombinant procaspase-7, Ac-DEVD-pNA absorbance 405 nm; D23A/D198A/D206A triple mutant, cannot self-cleave; scale: DMSO 0, 5 µM enzyme 100. Caspase-7 (Homo sapiens), P55210. AID 463210, 2010. activation, % at 8.5 µM;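 active means percent activation above the screen-wide mean plus 3 SD, cut at about 25% in these data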
Target sequence (P55210 whole entry D23A/D198A/D206A): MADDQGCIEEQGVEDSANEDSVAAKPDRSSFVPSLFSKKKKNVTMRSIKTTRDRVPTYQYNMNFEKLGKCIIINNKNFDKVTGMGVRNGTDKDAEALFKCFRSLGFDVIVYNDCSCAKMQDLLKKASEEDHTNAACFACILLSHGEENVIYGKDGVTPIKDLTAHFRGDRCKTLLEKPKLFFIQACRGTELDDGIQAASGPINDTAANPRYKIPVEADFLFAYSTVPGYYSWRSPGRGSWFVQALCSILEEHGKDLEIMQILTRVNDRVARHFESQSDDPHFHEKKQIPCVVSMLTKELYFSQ
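signal = Epi-absorbance of released pNA at 405 nm, two timepoints | assay system = Uncleavable procaspase-7 mutant enzyme | reagent = Ac-DEVD-pNA substrate, 400 µM as added | times = 1 h enzyme–compound preincubation and 2 h substrate reaction, both 25 °C | benchmarks = low DMSO alone, high DMSO plus 5 µM PC-7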
ZTA DNA inh – blocks Epstein-Barr virus ZTA, an EBNA-1 counter-screen | P03206 | ZTA-DNA binding, fluorescence polarization | inhibition, % at 11 µM | actives 0.15% (n = 320,000); in the data active means inhibition above about 33%
Apaf1 inhib – inhibitors of human Apaf-1 apoptosome, primary screen, biochemical, DEVD-Rh110 fluorescence, uHTS. actives 0.71% (n = 330,000). reconstituted apoptosome caspase-3 activity. inhibition, % at 20 µM; active means inhibition of at least 40% at 20 µM;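 further: plate controls were DMSO wells for no effect and DEVD-CHO caspase inhibitor wells for full effect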
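System – cell-free apoptosome with Apaf-1, procaspase-3 and caspase-9 · Buffer or medium – pH 7.5 Hepes buffer with CHAPS, BSA, DTT · Also added – cytochrome c with DEVD-Rh110 · Times – 30 min compound preincubation, 50 min activation, room temperature · Technique – Rh110 fluorescence intensity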
EBNA-1 confirm – EBNA-1 DNA-binding inhibitors, retest, confirmation, biochemical, fluorescence polarization, triplicate | shares compounds with EBNA-1 inhibitor | inhibition, % at 14.8 µM | actives 35% (n = 830) | Recombinant EBNA-1 DBD, Cy5-DNA fluorescence polarization;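 active means mean inhibition across replicates above a set limit taken from the earlier primary screen, cut at about 28% in these data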;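 further: plate controls were EBNA-1 protein with DMSO for no effect and wells lacking EBNA-1 for full effect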
ZTA counter trip – EBV Zta DNA binding inhibitors, counter-screen for EBNA-1 inhibitor project, biochemical, fluorescence polarization, triplicate | Zta-ZRE DNA binding, Cy5 fluorescence polarization | 830 tested, under 10 active | shares compounds with EBNA-1 inhibitor | inhibition, % at 11.1 µM | AID 2328, 2010;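 active means mean inhibition over triplicates above a set limit taken from the primary EBNA-1 screen, cut at about 37% in these data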;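 further: purified full length Zta protein with Cy5 labeled ZRE DNA probe; 0% = Zta with DMSO and 100% = wells lacking Zta protein; inhibitors lower polarization by freeing the labeled DNA probe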
Active calls of the source: *; . = no result given.

SMILES | procasp3 activ | EBNA-1 inhibitor | GSTO1 inh | proCasp7 act | ZTA DNA inh | Apaf1 inhib | EBNA-1 confirm | ZTA counter trip
CCC(=O)c1ccc(OCC(=O)OCC(=O)NCC2CCCCC2)cc1 | 9 | -2 | 4 | 1 | 12 | 1 | . | .
O=S1(=O)N=C(N(CCO)/N=C/c2ccc(Br)cc2)c2ccccc21 | -2 | 32* | -4 | -11 | -7 | 6 | 22 | 9
O=c1[nH]cc(S(=O)(=O)N2CCN(c3cccc(C(F)(F)F)c3)CC2)c(=O)[nH]1 | -4 | 31* | 1 | 8 | -7 | -6 | -5 | 4
CC(C)n1nnnc1SCC(=O)Nc1ccccc1F | 0 | 2 | -5 | 4 | -1 | -5 | . | .
Cc1ccc2oc(-c3ccc(C)c(NC(=O)Cc4cccs4)c3)nc2c1 | 3 | -6 | 3 | 16 | -3 | 14 | . | .
COc1ccc(C(=O)Nc2ccccc2-c2nnn(CC(=O)NCc3ccco3)n2)cc1 | -3 | 54* | 8 | 0 | 2 | 8 | 15 | 6
COC(=O)COc1ccc(/C=N/NC(=O)c2ccc(N(Cc3ccccc3)S(C)(=O)=O)cc2)cc1 | 7 | 67* | 1 | -14 | -20 | 16 | 16 | 0
COCCN1Cc2cccc(C(=O)Nc3ccc(-c4nc5ccccc5[nH]4)cc3)c2C1=O | -7 | 5 | -1 | 2 | -7 | -2 | . | .
Nc1ccccc1-c1nnc(SCC(=O)Nc2ccccc2OC(F)F)[nH]c1=O | -4 | . | . | -5 | . | -5 | . | .
CC(=O)C[C@@H](O)CC(=O)[C@@H]1OC(=O)[C@@H](C)C/C=C\Cc2ccccc21 | -8 | . | . | -1 | . | -13 | . | .
CC1CCCCC1NC(=O)C1CCC(CNS(=O)(=O)c2ccccc2)CC1 (configuration not stated) | -2 | 31* | -1 | -2 | -3 | 2 | 9 | 6
CCOc1ccc2nc3ccc4[nH]onc4c3c2c1 | -19 | 31* | -8 | -13 | 1 | 4 | 9 | -1
O=C(CNC(=O)c1ccc(-c2ccccc2)cc1)OCc1c(Cl)cccc1Cl | -6 | 15 | -8 | -2 | -9 | 6 | . | .
COc1cc(OC)c2cc(C(=O)N[C@H](C(=O)N3CCC[C@H]3C(=O)O)C(C)C)n(C)c2c1 | 0 | 4 | 3 | 3 | -2 | -2 | . | .
COc1ccc(NC(=O)c2cc(-c3cc(Cl)ccc3O)n[nH]2)c(OC)c1 | 2 | 33* | 9 | 4 | 23 | -2 | 19 | 3
Cc1cc(C)c(NC(=O)Cn2nnc(C(=O)Nc3ccc(F)cc3F)c2N)c(C)c1 | 6 | -3 | 6 | -3 | -21 | -10 | . | .
N#C/C(=C(/O)COC(=O)CSc1ccc2ccccc2c1)c1nc2ccccc2[nH]1 | -5 | 39* | 3 | -6 | 9 | 6 | 9 | 10
COC(=O)[C@H](Cc1ccccc1)NC(=O)O[C@@H]1C(=O)c2cc(OC)ccc2O[C@H]1c1ccc(OC)c(Br)c1 | -3 | 2 | 7 | -40 | -1 | 5 | . | .
Cc1ccccc1NC(=O)Cc1nc(COC(=O)c2cc(Cl)ccc2O)cs1 | 4 | 33* | 2 | 10 | -7 | 17 | 10 | 5
COC1=CC(=O)C[C@@H](C)[C@]12Oc1c(Cl)c(OC)cc(OC)c1C2=O | 3 | -1 | 7 | -5 | 7 | -8 | . | .
COc1ccc(NC(=O)c2c(F)cccc2Cl)cc1S(=O)(=O)N1CCOCC1 | 2 | . | . | 10 | . | 6 | . | .
O=C(NN1C(=O)c2ccc3c4c(ccc(c24)C1=O)CC3)c1ccc(Br)cc1 | 19 | 55* | -6 | -1 | -7 | 21 | 6 | 9
COc1ccc(N2CCN(Cc3csc(C)c3-c3ccc(C)cc3)CC2)cc1 | 6 | 8 | -4 | -8 | 20 | 16 | . | .
NC(=O)c1ccccc1NC(=O)c1cccc(C(=O)Nc2ccccc2C(N)=O)n1 | 2 | 35* | 3 | 4 | 11 | -14 | 36* | 4
COc1cc(-c2nc3n(n2)C(c2cccc(OC)c2OC)C2=C(CCCC2=O)N3)cc(OC)c1OC (configuration not stated) | 11 | 85* | 3 | 12 | 3 | 2 | 112* | 0
SMILES | procasp3 activ | EBNA-1 inhibitor | GSTO1 inh | proCasp7 act | ZTA DNA inh | Apaf1 inhib | EBNA-1 confirm | ZTA counter trip
CC(C)CNC(=S)N(Cc1ccco1)Cc1cc2cc3c(cc2[nH]c1=O)OCCO3 | 0 | 61* | -6 | -1 | 7 | 11 | 2 | 17
Cc1ccccc1NNC(=O)C(=O)NNc1ccccc1C | -2 | 9 | 6 | -9 | 1 | -15 | . | .
COc1nc(N)nc2nc[nH]c12 | 2 | 1 | 7 | -2 | -19 | -8 | . | .
COc1ccc([C@H]2CC(=O)C=C(C#CC(C)(C)C)C2)cc1 | 13 | . | . | 4 | 6 | 14 | . | .
C=CCN(CC(=O)Nc1cccnc1)S(=O)(=O)c1ccc(Cl)cc1 | 5 | . | . | 6 | . | 0 | . | .
Cn1c(CNC(=O)c2ccc(Cl)c(Cl)c2)nnc1SCC(=O)Nc1sc2c(c1C#N)CCCC2 | 6 | 31* | -4 | 8 | 9 | 15 | 39* | -8
CCN(/N=C/c1ccc(Cl)cc1)c1cc(=O)n(C)c(=O)[nH]1 | 12 | 37* | -6 | 1 | -7 | 20 | -8 | -8
O=C1ON=C(c2ccccc2)/C1=C/c1ccco1 | 5 | 1 | 13 | -10 | -20 | 3 | . | .
CC1CCC2(CC1)NC(=O)N(NC(=O)c1cc3ccccc3o1)C2=O (configuration not stated) | 1 | . | . | 6 | -17 | -6 | . | .
CCN(CC)CCCNC(=O)c1cc(-c2ccccc2)c(N2CCCCC2)s1 | -4 | -6 | 7 | 6 | 9 | 18 | . | .
Cc1cccc(/C=N/NC(=O)c2cc3c(s2)-c2ccccc2CC3)c1 | -1 | 132* | -19 | -14 | 9 | 26 | -4 | 5
